Results on 21 compounds are retold here after paper PMC7880896 (European journal of medicinal chemistry, 2020).

One data set has as its system HEK293 cells. Briefly: MTT cytotoxicity assay on HEK293 healthy cell line. The data set is classed as cell-based, human. The procedure, abridged:
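HEK293 cells were seeded 24 h before treatment. Compound was dissolved in DMSO (<1%) and diluted in DMEM, tested up to 100 μM. After 24 and 48 h exposure, wells were washed with D-PBS, and MTT from a 5 mg/mL stock was added for 4 h. Formazan was solubilised in DMSO and absorbance read at 540 nm. At least three independent experiments; IC50 given as mean ± SD.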

Data set [1] concerns the target human adenosine A2A receptor (Homo sapiens, UniProt P29274). Put plainly: Adenosine A2A receptor radioligand binding. The note with it: read-out: Inhibition of A2A receptor radioligand binding. An outline of the steps:
(§1)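 Membranes came from CHO cells expressing recombinant human A1 and HEK293 cells expressing human A2A. Cells were homogenised, centrifuged at 4°C and stored in buffer with 3 U/mL adenosine deaminase. Test compound (1 μM) was incubated with A1 membranes (40 μg) plus 2 nM [3H]DPCPX, or A2A membranes (20 μg) plus 15 nM [3H]ZM241385. Incubation was 60 min, 25°C, in 50 mM Tris-HCl pH 7.4 with 10 mM MgCl2. Bound ligand was GF/B-filtered and scintillation-counted.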

The target of data set [2] is T1, human adenosine A1 receptor (Homo sapiens, UniProt P30542).
T1 sequence (P30542 1-326): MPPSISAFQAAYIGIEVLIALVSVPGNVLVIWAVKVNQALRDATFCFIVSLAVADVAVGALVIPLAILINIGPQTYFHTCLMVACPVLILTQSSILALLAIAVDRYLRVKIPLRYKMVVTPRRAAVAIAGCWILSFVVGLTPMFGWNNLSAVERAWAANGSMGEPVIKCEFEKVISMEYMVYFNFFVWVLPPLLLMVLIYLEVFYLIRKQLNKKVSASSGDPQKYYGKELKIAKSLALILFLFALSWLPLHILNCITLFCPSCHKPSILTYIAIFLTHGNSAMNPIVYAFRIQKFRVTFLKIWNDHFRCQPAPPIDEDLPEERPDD
Put plainly: Adenosine A1 receptor radioligand binding. The settings on record: read-out: Inhibition of A1 receptor radioligand binding. An outline of the steps:
as §1

The subject of the next data set is U87MG cell line. The settings on record: read-out: IC50 on U87MG cell line; cited from earlier work.
In the next data set the test system is U87MG cells. Briefly: MTT antiproliferative assay on U87MG glioblastoma cells. The data set is classed as cell-based, human. The settings on record: for viability at 10 µM: Homo sapiens, U-87 MG, read-out: % Viability U87MG, 10 μM, ± SD.
Another data set concerns MCF7 cells. Put plainly: MTT antiproliferative assay on MCF7 cells. The note with it: read-out: IC50 MCF7, mean ± SD. The data set is classed as cell-based, human. The procedure, abridged:
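MCF7 cells were kept in DMEM/F-12 with 10% FBS, penicillin/streptomycin and L-glutamine, passaged every 3 days, and seeded 24 h before treatment. Compound was dissolved in DMSO (<1%) and diluted in DMEM. After 24 and 48 h exposure, cells were washed with D-PBS and given MTT from a 5 mg/mL stock for 4 h. Formazan was dissolved in DMSO and read at 540 nm. At least three independent experiments; mean ± SD.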
On the technique in general: Tetrazolium assays rely on reduction of a dye to a coloured formazan, in cell work by metabolically active cells.

[3] abbreviates: Homo sapiens, HEK293, read-out: IC50 HEK293.

Like-named read-outs stand apart in the source and are kept apart here.

Sequence of human adenosine A2A receptor (P29274 whole entry): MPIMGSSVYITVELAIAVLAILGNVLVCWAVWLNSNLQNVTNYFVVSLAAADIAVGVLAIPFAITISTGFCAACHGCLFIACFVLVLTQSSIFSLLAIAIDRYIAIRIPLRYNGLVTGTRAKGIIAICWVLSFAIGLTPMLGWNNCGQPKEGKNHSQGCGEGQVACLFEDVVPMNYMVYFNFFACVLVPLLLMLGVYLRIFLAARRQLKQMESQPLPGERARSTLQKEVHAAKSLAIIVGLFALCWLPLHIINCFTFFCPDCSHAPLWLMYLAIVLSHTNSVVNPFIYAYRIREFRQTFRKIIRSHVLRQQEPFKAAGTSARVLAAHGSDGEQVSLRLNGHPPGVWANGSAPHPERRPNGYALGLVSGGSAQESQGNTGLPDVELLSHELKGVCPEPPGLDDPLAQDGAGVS

For the compound `COc1ccc(-c2nc(C)c(C(=O)CSc3nc(N)c(C#N)c(-c4ccccc4)n3)s2)cc1` [Compound 5d, 4-amino-2-((2-(2-(4-methoxyphenyl)-4-methylthiazol-5-yl)-2-oxoethyl)thio)-6-phenylpyrimidine-5-carbonitrile], the IC50 (usually the concentration at which inhibition is half-maximal) with HEK293 cells (setting [3]) is greater than 100 µM.
Same read-out and setting: to `Cc1nc(-c2ccc(Cl)cc2)sc1C(=O)CSc1nc(-c2ccccc2)c(C#N)c(=O)[nH]1` [Compound 4q, 2-((2-(2-(4-chlorophenyl)-4-methylthiazol-5-yl)-2-oxoethyl)thio)-6-oxo-4-phenyl-1,6-dihydropyrimidine-5-carbonitrile] belongs greater than 100 µM.
Still for that read-out and setting: to `Cc1nc(-c2ccc(Cl)cc2)sc1C(=O)CSc1nc(N)c(C#N)c(-c2ccccc2)n1` [Compound 5g, 4-amino-2-((2-(2-(4-chlorophenyl)-4-methylthiazol-5-yl)-2-oxoethyl)thio)-6-phenylpyrimidine-5-carbonitrile] belongs greater than 100 µM; to `COc1ccc(-c2nc(C)c(C(=O)CSc3nc(-c4cccc(Cl)c4)c(C#N)c(=O)[nH]3)s2)cc1` [Compound 4m, 4-(3-chlorophenyl)-2-((2-(2-(4-methoxyphenyl)-4-methylthiazol-5-yl)-2-oxoethyl)thio)-6-oxo-1,6-dihydropyrimidine-5-carbonitrile], greater than 100 µM; to `Cc1nc(-c2ccccc2)sc1C(=O)CSc1nc(-c2cccc(Cl)c2)c(C#N)c(=O)[nH]1` [Compound 4e, 4-(3-chlorophenyl)-2-((2-(4-methyl-2-phenylthiazol-5-yl)-2-oxoethyl)thio)-6-oxo-1,6-dihydropyrimidine-5-carbonitrile], greater than 100 µM.
On the same count and under the same terms, to `COc1ccc(-c2nc(C)c(C(=O)CSc3nc(-c4ccc(OC)cc4)c(C#N)c(=O)[nH]3)s2)cc1` [Compound 4k, 4-(4-methoxyphenyl)-2-((2-(2-(4-methoxyphenyl)-4-methylthiazol-5-yl)-2-oxoethyl)thio)-6-oxo-1,6-dihydropyrimidine-5-carbonitrile] belongs greater than 100 µM; to `COc1ccc(-c2nc(SCC(=O)c3sc(-c4ccc(Cl)cc4)nc3C)[nH]c(=O)c2C#N)cc1OC` [Compound 4t, 2-((2-(2-(4-chlorophenyl)-4-methylthiazol-5-yl)-2-oxoethyl)thio)-4-(3,4-dimethoxyphenyl)-6-oxo-1,6-dihydropyrimidine-5-carbonitrile], greater than 100 µM.
For the compound `COc1ccc(-c2nc(C)c(C(=O)CSc3nc(N)c(C#N)c(-c4ccc(OC)cc4)n3)s2)cc1` [Compound 5e, 4-amino-6-(4-methoxyphenyl)-2-((2-(2-(4-methoxyphenyl)-4-methylthiazol-5-yl)-2-oxoethyl)thio)pyrimidine-5-carbonitrile], the IC50 with HEK293 cells (setting [3]) was greater than 100 µM. Moreover, the “cytotoxic effect on HEK293 (in words)” value with HEK293 cells (healthy cell line) is given as “no cytotoxic effect even at high concentrations”. Also, in data set [1], the inhibition (in general, the drop in the measured response relative to a control, in per cent) at 1 µM was -18%.
In the case of `COc1ccc(-c2nc(SCC(=O)c3sc(-c4ccc(Cl)cc4)nc3C)[nH]c(=O)c2C#N)cc1` [Compound 4s, 2-((2-(2-(4-chlorophenyl)-4-methylthiazol-5-yl)-2-oxoethyl)thio)-4-(4-methoxyphenyl)-6-oxo-1,6-dihydropyrimidine-5-carbonitrile], the IC50 in the data set with HEK293 cells (setting [3]) was greater than 100 µM.
With `Cc1nc(-c2ccccc2)sc1C(=O)CSc1nc(N)c(C#N)c(-c2ccc(Cl)cc2)n1` [Compound 5c, 4-amino-6-(4-chlorophenyl)-2-((2-(4-methyl-2-phenylthiazol-5-yl)-2-oxoethyl)thio)pyrimidine-5-carbonitrile], the IC50 in the data set on HEK293 cells (setting [3]) is greater than 100 µM. In addition, the inhibition at 1 µM in data set [2] is -23%.
As to `Cn1nnc2c(C(N)=O)ncn2c1=O` [temozolomide], in the data set on U87MG cell line, the IC50 was 130 to 171 µM.
Turning to `N.N.[Cl][Pt][Cl]` [cisplatin, reference compound], the IC50 worked out at 1.67 ± 0.04 µM in the data set with U87MG cells (read-out: IC50 U87MG, MTT, mean ± SD); 8.44 ± 0.86 µM in the data set on HEK293 cells (read-out: IC50 HEK293, MTT, mean ± SD, ND = viability higher than 50% at 100 μM); 2.51 ± 0.29 µM in the data set on MCF7 cells.
Take `COc1ccc(-c2nc(C)c(C(=O)CSc3nc(-c4ccc5c(c4)OCO5)c(C#N)c(=O)[nH]3)s2)cc1` [Compound 4p, 4-(benzo[d][1,3]dioxol-5-yl)-2-((2-(2-(4-methoxyphenyl)-4-methylthiazol-5-yl)-2-oxoethyl)thio)-6-oxo-1,6-dihydropyrimidine-5-carbonitrile]: the IC50 in the data set with HEK293 cells (setting [3]) was greater than 100 µM.
Same read-out and setting: then `Cc1nc(-c2ccccc2)sc1C(=O)CSc1nc(-c2ccc(Cl)cc2)c(C#N)c(=O)[nH]1` [Compound 4f, 4-(4-chlorophenyl)-2-((2-(4-methyl-2-phenylthiazol-5-yl)-2-oxoethyl)thio)-6-oxo-1,6-dihydropyrimidine-5-carbonitrile], with greater than 100 µM; and `Cc1nc(-c2ccccc2)sc1C(=O)CSc1nc(-c2ccc3c(c2)OCO3)c(C#N)c(=O)[nH]1` [Compound 4h, 4-(benzo[d][1,3]dioxol-5-yl)-2-((2-(4-methyl-2-phenylthiazol-5-yl)-2-oxoethyl)thio)-6-oxo-1,6-dihydropyrimidine-5-carbonitrile], with greater than 100 µM.
On to `COc1ccc(-c2nc(SCC(=O)c3sc(-c4ccc(Cl)cc4)nc3C)nc(N)c2C#N)cc1` [Compound 5h, 4-amino-2-((2-(2-(4-chlorophenyl)-4-methylthiazol-5-yl)-2-oxoethyl)thio)-6-(4-methoxyphenyl)pyrimidine-5-carbonitrile], for which the IC50 in the data set with HEK293 cells (setting [3]) was greater than 100 µM. Moreover, the inhibition at 1 µM in data set [1] is -22%.
Take `COc1ccc(-c2nc(SCC(=O)c3sc(-c4ccccc4)nc3C)nc(N)c2C#N)cc1` [Compound 5b, 4-amino-6-(4-methoxyphenyl)-2-((2-(4-methyl-2-phenylthiazol-5-yl)-2-oxoethyl)thio)pyrimidine-5-carbonitrile]: the IC50 in the data set with HEK293 cells (setting [3]) is greater than 100 µM.
For `COc1ccc(-c2nc(C)c(C(=O)CSc3nc(-c4cccc(OC)c4)c(C#N)c(=O)[nH]3)s2)cc1` [Compound 4j, 4-(3-methoxyphenyl)-2-((2-(2-(4-methoxyphenyl)-4-methylthiazol-5-yl)-2-oxoethyl)thio)-6-oxo-1,6-dihydropyrimidine-5-carbonitrile], the viability (usually the share of living cells, or the viability signal relative to a control) at 10 µM in the data set with U87MG cells is less than 70%.
The same measure, in the same setting: to `COc1ccc(-c2nc(SCC(=O)c3sc(-c4ccccc4)nc3C)[nH]c(=O)c2C#N)cc1OC` [Compound 4d, 4-(3,4-dimethoxyphenyl)-2-((2-(4-methyl-2-phenylthiazol-5-yl)-2-oxoethyl)thio)-6-oxo-1,6-dihydropyrimidine-5-carbonitrile] belongs less than 70%.
For the compound `COc1ccc(-c2nc(C)c(C(=O)CSc3nc(-c4ccccc4)c(C#N)c(=O)[nH]3)s2)cc1` [Compound 4i, 2-((2-(2-(4-methoxyphenyl)-4-methylthiazol-5-yl)-2-oxoethyl)thio)-6-oxo-4-phenyl-1,6-dihydropyrimidine-5-carbonitrile], the IC50 in the data set with HEK293 cells (setting [3]) is greater than 100 µM.
Regarding `COc1ccc(-c2nc(C)c(C(=O)CSc3nc(-c4ccc(OC)c(OC)c4)c(C#N)c(=O)[nH]3)s2)cc1` [Compound 4l, 4-(3,4-dimethoxyphenyl)-2-((2-(2-(4-methoxyphenyl)-4-methylthiazol-5-yl)-2-oxoethyl)thio)-6-oxo-1,6-dihydropyrimidine-5-carbonitrile], the viability at 10 µM in the data set with U87MG cells was less than 70%.
